This note sets out measurements from ChEMBL document CHEMBL4831540, “Discovery of Aficamten (CK-274), a Next-Generation Cardiac Myosin Inhibitor for the Treatment of Hypertrophic Cardiomyopathy” (J Med Chem, 2021).

Molecules are shown by their SMILES.

Series [1] concerns Rattus norvegicus. Description: Anti-hypertrophic cardiomyopathy in Sprague-Dawley rat assessed as reduction in fractional shortening at 4 mg/kg, po measured upto 24 hrs by echocardiography relative to control. It is filed as functional. The arrangement: scale not given: the % may be the effect or the level left. Conditions: time hrs <=24. Put shortly:
(§1)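 Normal Sprague–Dawley rats were given single oral doses of 0.5–4 mg/kg. Left ventricular dimensions and fractional shortening were measured by echocardiography at selected time points over 24 h, relative to vehicle treatment.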

Series [2] has as its system Rattus norvegicus. The experiment in a line: Anti-hypertrophic cardiomyopathy in po dosed Sprague-Dawley rat assessed as reduction in fractional shortening measured upto 24 hrs by echocardiography. In kind it is functional, organism-based. The method, boiled down:
as §1

A short description of series [3]: Ratio of IC50 to IC10 for anti-hypertrophic cardiomyopathy in po dosed Sprague-Dawley rat assessed as reduction in fractional shortening measured upto 24 hrs by echocardiography. In kind it is functional. Conditions: time hrs <=24. The method, boiled down:
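Sprague–Dawley rats received single oral doses from 0.5 to 4 mg/kg. LV dimensions and fractional shortening were read by echocardiography at set times over 24 h, with blood drawn at each reading for compound level. Concentrations giving 50% and 10% FS reduction were derived, and their IC50/IC10 ratio was calculated.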

A further series addresses CYP3A4 (Homo sapiens, UniProt P08684). The experiment in a line: Induction of CYP3A4 in human hepatocytes assessed as mRNA expression incubated for 3 days by RT-RTPCR analysis. In kind it is ADME, cell-based, Hepatocyte. Put shortly: (§2)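 Cryopreserved plateable human primary hepatocytes from three separate donors were tested at concentrations up to 50 μM. The end point was CYP mRNA level, with induction judged against predetermined cutoff values (2-fold).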

In a further series the target is T1, Cytochrome P450 2B6 (Homo sapiens, UniProt P20813).
T1 sequence (P20813 whole entry): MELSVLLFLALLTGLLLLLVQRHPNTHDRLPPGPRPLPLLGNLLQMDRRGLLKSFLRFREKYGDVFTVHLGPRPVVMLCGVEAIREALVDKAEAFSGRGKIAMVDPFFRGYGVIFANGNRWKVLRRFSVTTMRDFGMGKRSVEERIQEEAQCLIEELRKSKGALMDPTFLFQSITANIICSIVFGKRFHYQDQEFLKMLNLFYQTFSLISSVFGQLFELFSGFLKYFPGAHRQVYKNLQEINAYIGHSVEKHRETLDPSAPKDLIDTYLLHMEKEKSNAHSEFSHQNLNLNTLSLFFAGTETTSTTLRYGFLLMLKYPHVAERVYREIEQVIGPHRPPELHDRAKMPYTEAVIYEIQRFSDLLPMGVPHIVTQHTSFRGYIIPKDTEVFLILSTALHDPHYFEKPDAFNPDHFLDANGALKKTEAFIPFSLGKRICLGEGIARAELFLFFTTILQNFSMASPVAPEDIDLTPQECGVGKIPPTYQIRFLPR
Description: Induction of CYP2B6 in human hepatocytes assessed as mRNA expression incubated for 3 days by RT-RTPCR analysis. It is filed as ADME, cell-based. The note with it: hepatocyte. The method, boiled down:
as §2

Series [4] is described as follows: Half life in human. In kind it is ADME.
Series [5] is described as follows: Inhibition of full-length myosin ATPase activity in bovine cardiac myofibrils. It is filed as subcellular, Bos taurus, Heart. Put shortly: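 Bovine cardiac myofibril ATPase assay run at a calcium level giving 75% of maximal activity.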
A short description of series [6]: Metabolic stability in rat liver microsomes assessed as intrinsic clearance measured upto 90mins by HPLC/MS/MS analysis. It is filed as ADME, Microsome. The note with it: read-out: CLH. In general terms: Liver microsomes are vesicles of endoplasmic reticulum, rich in cytochrome P450 enzymes.
Series [7] in a line: Metabolic stability in human liver microsomes assessed as intrinsic clearance measured upto 90mins by HPLC/MS/MS analysis. It is filed as ADME, Microsome. The note with it: read-out: CLH.
A short description of series [8]: Plasma protein binding in rat plasma assessed as unbound concentration at 5 uM incubated for 6 hrs by HPLC analysis. It is filed as ADME, cell-free.
The nature of series [9]: Plasma protein binding in rat assessed as unbound fraction. In kind it is ADME, cell-free.
Series [10] in a line: Clearance in Sprague-Dawley rat at 1 mg/kg. It is filed as ADME, organism-based. Conditions: in vivo. Put shortly:
(§3)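 Rat PK with iv and po administration at 1 mg/kg. Clearance and half-life came from the iv arm, and bioavailability from the iv/po comparison.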

The nature of series [11]: Half life in Sprague-Dawley rat at 1 mg/kg. In kind it is ADME, organism-based. The note with it: in vivo. Put shortly:
as §3

Series [12] can be described thus: Oral bioavailability in Sprague-Dawley rat at 2 mg/kg. The note with it: in vivo. It is filed as ADME, organism-based. Put shortly:
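Multi-species PK study in male animals, n = 3 per group (dog IV arm n = 2). Iv and oral dosing with plasma concentration–time profiles yielding Cmax, tmax, AUC0–t, CL, Vss, t1/2 and F.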

Series [13] in a line: Clearance in Sprague-Dawley rat at 1 mg/kg. Conditions: in vivo.
A short description of series [14]: Bioavailability in Sprague-Dawley rat at 2 to 6 mg/kg, po and 1 mg/kg, iv. Conditions: in vivo.

Sequence of CYP3A4 (P08684 whole entry): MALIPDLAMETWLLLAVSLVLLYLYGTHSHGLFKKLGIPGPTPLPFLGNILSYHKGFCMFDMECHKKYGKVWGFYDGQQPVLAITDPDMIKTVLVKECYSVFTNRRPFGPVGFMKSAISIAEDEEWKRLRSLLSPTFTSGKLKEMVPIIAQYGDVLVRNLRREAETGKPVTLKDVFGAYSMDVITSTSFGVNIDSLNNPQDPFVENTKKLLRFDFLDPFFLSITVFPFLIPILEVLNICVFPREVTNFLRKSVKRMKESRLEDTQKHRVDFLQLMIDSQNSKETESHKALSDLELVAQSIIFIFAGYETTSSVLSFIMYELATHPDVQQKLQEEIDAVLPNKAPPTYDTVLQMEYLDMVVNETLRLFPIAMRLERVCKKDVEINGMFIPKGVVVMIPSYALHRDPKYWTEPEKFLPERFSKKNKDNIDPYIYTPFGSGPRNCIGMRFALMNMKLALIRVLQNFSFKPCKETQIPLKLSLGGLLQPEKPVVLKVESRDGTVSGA

With `CC(C)n1c(=O)cc(N[C@@H](C)c2ccccc2)[nH]c1=O` [MAVACAMTEN], the Activity in the series on Rattus norvegicus [1] is recorded as 80%. The 10% effect concentration (IC10) in the series on Rattus norvegicus [2] (Rattus norvegicus, Sprague-Dawley, 24 h) came out at 600 nM. In addition, the half-maximal inhibitory concentration (IC50) in the series on Rattus norvegicus [2] (time hrs <=24) is 1700 nM. The Ratio in series [3] is 2.8. Further, the EC50 at 3 days on CYP3A4 was 2200 nM. Also, at Cytochrome P450 2B6, the EC50 stood at 5100 nM. This molecule also gave a half-life in series [4] of 216 h.

With `Cn1nnc(C(=O)N[C@@H]2CCc3cc(-c4noc(C5CC5)n4)ccc32)n1`, in [5], the IC50 came to 1000 nM. In addition, the CLint scaled in series [6] is less than 21 mL/min/kg; in [7], less than 11 mL/min/kg. Moreover, the fraction unbound at 6 h, 5 µM in series [8] was found to be 0.12. In addition, the fraction unbound in [9] turned out to be 0.077. Moreover, the clearance in [10] and in series [13] was 5 mL/min/kg throughout. The same molecule had a half-life in series [11] of 17.8 h. Also, in series [12], the bioavailability was 100%.

`CCc1nc(-c2ccc3c(c2)CC[C@H]3NC(=O)c2nnn(C)n2)no1` returned a half-maximal inhibitory concentration (IC50) in series [5] of 900 nM. The CLint scaled in series [6] is less than 21 mL/min/kg; in [7], less than 11 mL/min/kg. Moreover, the fraction unbound at 6 h, 5 µM in series [8] turned out to be 0.29. Moreover, the fraction unbound in series [9] is 0.11. The clearance in series [10] and in series [13] was 20 mL/min/kg throughout. Also, the half-life in series [11] is 6.3 h. The bioavailability in series [14] was 53%.

One may read the IC10 as the concentration needed for an effect of 10%. In general, IC50 refers to the concentration that inhibits the measured activity by half. As usually defined, the EC50 is the concentration giving half of the maximal effect. For orientation: half-life means the time needed for the level to fall by half in the phase considered. A word on the fraction unbound: it is free concentration divided by total concentration. The term clearance denotes a measure of how efficiently the substance is removed, as volume per time. Broadly, the bioavailability is dose-corrected exposure relative to a reference, in per cent.
